# Reference: ChEMBL document CHEMBL1122366, “Potential antiatherosclerotic agents. 3. Substituted benzoic and non benzoic acid analogues of cetaben” (1983)
# Legend:
# Rattus norvegicus [1] = assay: In vivo triglyceride lowering activity when dosed as 0.01 % of the diet; type: functional
# Method in brief: (§1)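 Normal rats were dosed in the diet. Serum sterol and triglyceride levels were measured and expressed as the mean percent of control values. Significance versus control was reported at p < 0.05, 0.01 and 0.001.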
# Rattus norvegicus [2] = assay: In vivo sterol lowering activity when dosed as 0.01 % of the diet; type: functional; method in brief: as §1
# Rattus norvegicus [3] = assay: In vivo sterol lowering activity when dosed as 0.03 % of the diet; type: functional; method in brief: as §1
# Rattus norvegicus [4] = assay: In vivo triglyceride lowering activity when dosed at 0.03 % of the diet; type: functional; method in brief: as §1
# Rattus norvegicus [5] = assay: In vivo triglyceride lowering activity dosed at 0.10 % of the diet.; type: functional; method in brief: as §1
# Rattus norvegicus [6] = assay: In vivo sterol lowering activity at dose of 0.10 % of the diet; type: functional; method in brief: as §1
# [7] = target: T1, Sterol O-acyltransferase 1 (Rattus norvegicus) (UniProt O70536); assay: In vitro inhibition of acyl coenzyme A:cholesterol acyltransferase; design: concentration or dose not given beside the values; conditions: concentration not given here
# T1 sequence (whole entry): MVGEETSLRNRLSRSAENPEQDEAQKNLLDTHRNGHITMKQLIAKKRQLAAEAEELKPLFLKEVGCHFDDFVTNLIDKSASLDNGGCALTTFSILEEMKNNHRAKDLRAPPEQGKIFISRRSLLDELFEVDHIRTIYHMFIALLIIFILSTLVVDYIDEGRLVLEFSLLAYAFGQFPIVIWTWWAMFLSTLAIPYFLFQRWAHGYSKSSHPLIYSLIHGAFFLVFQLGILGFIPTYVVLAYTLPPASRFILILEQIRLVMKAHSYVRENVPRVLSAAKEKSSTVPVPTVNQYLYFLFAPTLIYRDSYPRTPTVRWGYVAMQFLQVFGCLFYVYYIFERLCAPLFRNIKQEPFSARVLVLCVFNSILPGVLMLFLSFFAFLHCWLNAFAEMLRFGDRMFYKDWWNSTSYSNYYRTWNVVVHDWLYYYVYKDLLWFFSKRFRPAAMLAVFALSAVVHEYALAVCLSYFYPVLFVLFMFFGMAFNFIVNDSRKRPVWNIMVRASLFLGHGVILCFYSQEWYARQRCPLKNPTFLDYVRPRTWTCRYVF
# Method in brief: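 Enzyme fatty acyl-CoA:cholesterol acyltransferase (ACAT), assayed in vitro at a single drug concentration of 5.2 μg/mL. The value is the mean percent inhibition of enzyme activity.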
SMILES,"serum triglyceride level, percent of control (Rattus norvegicus [1]) [%]","serum sterol level, % of control (Rattus norvegicus [2]) [%]","serum sterol level, percent of control (Rattus norvegicus [3]) [%]","serum triglyceride level, percent of control (Rattus norvegicus [4]) [%]","serum triglyceride, percent of control (Rattus norvegicus [5]) [%]","serum sterol level, percent of control (Rattus norvegicus [6]) [%]",inhibition [7] [%]
CCCCCCCCCCCCCCCCNc1ccc(C(=O)OCC(O)CO)cc1.Cl (configuration not stated),98,<88,92,<49,<30,<69,
CCCCCCCCCCCCCCCCCN(CC)c1ccc(C(=O)O)cc1,126,98,98,108,106,95,
CCCCCCCCCCCCCCCCN(C(C)=O)c1ccc(COC(C)=O)cc1,<70,97,93,<71,80,95,
CCCCCCCCCCCCCCCCNc1ccc(C(=O)OCCN(C)C)cc1.Cl,77,99,<92,73,<59,92,
CCCCCCCCCCCCCCCCNCc1ccc(C(=O)O)cc1,86,97,<89,91,96,<88,
CCCCCCCCCCCCCCCCNc1ccc(C(=O)OCC(COC)OC)cc1 (configuration not stated),,,83,62,70,82,< 24
CCCCCCCCCCCCCCCCN(CC(=O)O)c1ccc(C(=O)O)cc1,105,105,109,100,99,93,
CCCCCCCCCCCCCCCCN(CC)c1ccc(C(=O)[O-])cc1.[Na+],,114,116,,,116,
CCCCCCCCCCCCCCCCCN(C)c1ccc(C(=O)O)cc1,98,97,98,134,109,98,
CCCCCCCCCCCCCCCCN(CCCCCCCCCCCCCCCC)c1ccc(C(=O)O)c2ccccc12,100,111,109,99,112,101,
CCCCCCCCCCCCCCCCN(CC)c1ccc(C(=O)O)cc1,<78,<74,<60,<63,98,<86,
C=CCOC(=O)c1ccc(NCCCCCCCCCCCCCCCC)cc1,,94,103,<60,<70,<81,< 40
CCCCCCCCCCCCCCCCNc1ccc(CO)cc1,110,98,95,117,91,95,
CCCCCCCCCCCCCCCCNc1ccc(C(=O)OCC)cc1C,81,92,<87,94,95,103,
CCCCCCCCCCCCCCN(C)c1ccc(C(=O)O)cc1,82,97,94,92,103,97,
CCCCCCCCCCCCCCCCNc1ccc(C(=O)O)cc1 [CETABEN],<71,<72,<71,<45,<31,<54,
CCCCCCCCCCCCCCCCNc1ccc(C(=O)N2CCCC2)cc1,75,113,98,,95,101,59
CCCCCCCCCCCCCCCCCCN(C)c1ccc(C(=O)O)cc1,86,101,92,<61,<75,91,
CCCCCCCCCCCCCCCCNc1ccc(C(=O)NS(=O)(=O)c2ccc(C)cc2)cc1,<86,89,<56,<35,<40,<61,
CCCCCCCCCCCCCCCCNc1ccc(C(N)=O)cc1,,100,102,,114,<86,
CCCCCCCCCCCCCCCCN(C)c1ccc(C(=O)OCC)cc1,<64,<70,84,<73,78,<74,
CCCCCCCCCCCCCCN(C(C)=O)c1ccc(C(=O)O)cc1,98,95,<80,80,96,91,
CCCCCCCCCCCCCCCCNc1ccc(C(=O)O)c(Cl)c1,113,100,95,109,101,95,
CCCCCCCCCCCCCCCCNc1ccc(C(=O)CCC(=O)OC)cc1,,,<81,93,86,<84,7
